≈ marks a conversion by molar mass, not a printed value. Like-named read-outs stand apart in the source and are kept apart here.
Experiments:
VIM-2 [1] = biological target: T1, VIM-2 (Escherichia coli, UniProt Q5U7L7); experiment: IC50 assay, nitrocefin hydrolysis, 10 min preincubation; format: biochemical
NDM-1 [2] = biological target: T2, NDM-1 (Klebsiella pneumoniae, UniProt C7C422); experiment: as above; format: biochemical
IMP-1 [3] = biological target: T3, IMP-1 (Serratia marcescens, UniProt P52699); experiment: as above; format: biochemical
L1 [4] = biological target: T4, L1 (Stenotrophomonas maltophilia, UniProt P52700); experiment: as above; format: biochemical, S. maltophilia
VIM-2 [5] = biological target: T1, VIM-2; experiment: Ki determination, slow-binding progress curves with nitrocefin; format: biochemical
How it was run: (§1)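 Enzyme was added to nitrocefin in excess, with inhibitor dilutions spanning the variable-rate range: IMP-1 60 pM with 25 μM nitrocefin, VIM-2 39.2 pM with 100 μM, NDM-1 600 pM with 15 μM, L1 308 pM with 50 μM. Buffer was 50 mM HEPES pH 7.2, 50 μg/mL BSA, 0.01% Triton X-100, read at 482 nm and 30 °C for 10 min. Progress curves gave kobs; a linear fit of kobs versus [I] gave k–0 and Kiapp, then Ki.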

NDM-1 [6] = biological target: T2, NDM-1; experiment: as above; format: biochemical
How it was run: as §1

IMP-1 [7] = biological target: T3, IMP-1; experiment: as above; format: biochemical
How it was run: as §1

L1 [8] = biological target: T4, L1; experiment: as above; format: biochemical, S. maltophilia
How it was run: as §1

[9] = tested on: MBLs (VIM-2, NDM-1, IMP-1, L1); experiment: IC50 assay, summary over the MBLs tested; format: biochemical
[10] = tested on: K. pneumoniae UWB116 (NDM-1); conditions: NDM-1-producing K. pneumoniae clinical isolate, cited from earlier work
[11] = tested on: E. coli MG1655 vector only; experiment: Meropenem MIC, broth microdilution; format: cell-based; conditions: Escherichia coli, MG1655, read-out: Meropenem MIC
E. coli MG1655 IMP-1 = experiment: Meropenem MIC, broth microdilution; format: cell-based; conditions: Escherichia coli, MG1655, read-out: Meropenem MIC
E. coli MG1655 VIM-1 = experiment: Meropenem MIC, broth microdilution; format: cell-based; conditions: Escherichia coli, MG1655, read-out: Meropenem MIC
E. coli MG1655 NDM-1 = experiment: Meropenem MIC, broth microdilution; format: cell-based; conditions: Escherichia coli, MG1655, read-out: Meropenem MIC
K. pneumoniae Ecl8 NDM-1 = experiment: Meropenem MIC, broth microdilution; format: cell-based; conditions: Klebsiella pneumoniae, ECL8NDM1, read-out: Meropenem MIC
C. freundii D571 NDM-1 = experiment: Meropenem MIC, broth microdilution; format: cell-based; conditions: Citrobacter freundii, D571NDM1, read-out: Meropenem MIC
[12] = tested on: En. aerogenes 15-8358A NDM-1; experiment: Meropenem MIC, broth microdilution; format: cell-based; conditions: Klebsiella aerogenes, read-out: Meropenem MIC
[13] = tested on: P. aeruginosa UWB41 (VIM-2); experiment: Meropenem MIC, broth microdilution, clinical strain; format: cell-based; conditions: Pseudomonas aeruginosa, read-out: Meropenem MIC
P. putida #UWB24 (VIM-2) = experiment: as above; format: cell-based; conditions: in the absence of inhibitor
[14] = tested on: P. aeruginosa UWB78 (VIM-2); experiment: as above; format: cell-based; conditions: in the absence of inhibitor
[15] = tested on: S. maltophilia K279a (L1, L2); experiment: as above; format: cell-based; conditions: Stenotrophomonas maltophilia, read-out: Meropenem MIC
[16] = tested on: S. maltophilia JKWZP (L1, L2); experiment: Meropenem MIC, broth microdilution, RND pump knockout strain; format: cell-based; conditions: Stenotrophomonas maltophilia, read-out: Meropenem MIC
[17] = tested on: non-MBL-producing K. pneumoniae; conditions: non-MBL-producing strain; cited from earlier work
[18] = tested on: non-MBL-producing C. freundii; conditions: non-MBL-producing strain; cited from earlier work
[19] = tested on: non-MBL-producing En. aerogenes; conditions: non-MBL-producing strain; cited from earlier work

T2 sequence (C7C422 29-270, looked up, species assumed): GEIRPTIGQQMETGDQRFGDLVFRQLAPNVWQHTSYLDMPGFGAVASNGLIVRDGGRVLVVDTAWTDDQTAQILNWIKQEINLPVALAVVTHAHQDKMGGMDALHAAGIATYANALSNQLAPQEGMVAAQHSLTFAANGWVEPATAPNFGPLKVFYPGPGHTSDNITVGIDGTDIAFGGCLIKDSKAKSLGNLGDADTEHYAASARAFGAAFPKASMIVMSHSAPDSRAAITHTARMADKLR
T4 sequence (P52700 34-290): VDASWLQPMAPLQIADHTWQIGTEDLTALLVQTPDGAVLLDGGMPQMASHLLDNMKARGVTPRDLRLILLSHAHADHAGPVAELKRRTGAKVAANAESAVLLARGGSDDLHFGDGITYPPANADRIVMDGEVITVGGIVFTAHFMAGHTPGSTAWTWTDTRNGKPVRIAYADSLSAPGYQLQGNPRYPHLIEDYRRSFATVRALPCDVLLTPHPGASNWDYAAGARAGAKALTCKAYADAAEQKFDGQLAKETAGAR
T3 sequence (P52699 19-246, looked up): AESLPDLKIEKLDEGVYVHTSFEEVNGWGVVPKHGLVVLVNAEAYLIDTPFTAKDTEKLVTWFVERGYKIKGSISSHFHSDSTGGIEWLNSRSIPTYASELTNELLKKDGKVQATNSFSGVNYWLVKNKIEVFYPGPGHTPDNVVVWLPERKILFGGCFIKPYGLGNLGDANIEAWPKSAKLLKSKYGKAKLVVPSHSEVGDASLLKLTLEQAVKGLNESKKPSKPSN

## O=P(O)(O)Cc1ccccn1 [compound 4, (pyridin-2-ylmethyl)phosphonic acid]
VIM-2 [1]
  IC50: 171 µM
NDM-1 [2]
  IC50: > 1000 µM
IMP-1 [3]
  IC50: > 100 µM
L1 [4]
  IC50: > 1000 µM

## O=C(O)c1cccc(C(N(Cc2ccccc2)C(=O)c2cccs2)P(=O)(O)O)n1 (stereo not shown) [3c, 6-[(N-benzyl-1-thiophen-2-ylformamido)(phosphono)methyl]picolinic acid]
VIM-2 [1]
  IC50: 0.464 µM
NDM-1 [2]
  IC50: 0.306 µM
IMP-1 [3]
  IC50: 2.91 µM
L1 [4]
  IC50: 1.57 µM
L1 [4]; IC50, against L1
  potency compared to 3a: ~0.9 fold
VIM-2 [5]
  Ki: 0.038 ± 0.009 µM
NDM-1 [6]
  Ki: 0.034 ± 0.006 µM
IMP-1 [7]
  Ki: 0.4 ± 0.2 µM
IMP-1 [7]; IMP-1
  Dissociative t1/2 = 2 / k-0: 25 min
L1 [8]
  Ki: 0.4 ± 0.1 µM
[9]; IC50, against NDM-1, VIM-2 and IMP-1
  improved potency compared to 3a: 1.2–2.8 fold
[9]; read-out: IC50, range, against NDM-1, VIM-2 and IMP-1
  IC50: 0.306 to 2.91 µM

## N[C@H](CN[C@H](CN[C@@H](CC(=O)O)C(=O)O)C(=O)O)C(=O)O [AMA, aspergillomarasmine A]
[10]; in the presence of 16 mg/L AMA
  Meropenem MIC: 0.25 µg/mL
[10]; in the presence of 32 mg/L AMA
  Meropenem MIC: < 0.125 µg/mL

## O=C(O)c1ccccn1 [compound 1, 2-picolinic acid]
VIM-2 [1]
  IC50: 32.2 µM
NDM-1 [2]
  IC50: > 100 µM
IMP-1 [3]
  IC50: > 100 µM
L1 [4]
  IC50: > 100 µM

## Cc1cccc(C(=O)O)n1 [compound 2, 6-methylpicolinic acid]
VIM-2 [1]
  IC50: > 100 µM
NDM-1 [2]
  IC50: > 100 µM
IMP-1 [3]
  IC50: > 100 µM
L1 [4]
  IC50: > 100 µM

## O=C(O)c1cccc(C(O)P(=O)(O)O)n1 (stereo not shown) [3b, 6-[hydroxy(phosphono)methyl]picolinic acid]
VIM-2 [1]
  IC50: 1.9 µM
IMP-1 [3]
  IC50: 7.2 µM
L1 [4]
  IC50: 2.05 µM
VIM-2 [5]
  Ki: 0.61 ± 0.04 µM
VIM-2 [5]; VIM-2
  Dissociative t1/2 = 2 / k-0: 6 min
NDM-1 [6]
  Ki: 0.078 ± 0.008 µM
IMP-1 [7]
  Ki: 1.5 ± 0.1 µM
L1 [8]
  Ki: 0.4 ± 0.1 µM

## C[C@@H](O)[C@H]1C(=O)N2C(C(=O)O)=C(S[C@@H]3CN[C@H](C(=O)N(C)C)C3)[C@H](C)[C@H]12 [Meropenem]
[11]
  MIC: < 0.25 µg/mL
E. coli MG1655 IMP-1
  MIC: 16 µg/mL (≈ 41.7 µM)
E. coli MG1655 VIM-1
  MIC: 4 µg/mL (≈ 10.4 µM)
E. coli MG1655 NDM-1
  MIC: > 256 µg/mL
K. pneumoniae Ecl8 NDM-1
  MIC: > 256 µg/mL
C. freundii D571 NDM-1
  MIC: 32 µg/mL (≈ 83.4 µM)
[12]
  MIC: 64 µg/mL (≈ 167 µM)
[13]
  MIC: 128 µg/mL (≈ 334 µM)
P. putida #UWB24 (VIM-2)
  Meropenem MIC: 64 mg L^–1
[14]
  Meropenem MIC: 64 mg L^–1
[15]
  MIC: 16 µg/mL (≈ 41.7 µM)
[16]
  MIC: 32 µg/mL (≈ 83.4 µM)
[17]
  Meropenem MIC: ≤ 0.25 µg/mL
[18]
  Meropenem MIC: 0.06 µg/mL
[19]
  Meropenem MIC: 0.06 µg/mL
